The values below come from ChEMBL document CHEMBL1122777, “Effect of tellurium position on the myocardial uptake of radioiodinated 18-iodotellura-17-octadecenoic acid analogues” (1984).

Common to all, as to assay type: functional
Test [1] deals with Rattus norvegicus. As to the kind of experiment: Heart uptake after 30 min was determined in female Fischer rats after [125I]-labeled compound complexed with bovine serum albumin was injected intravenously. The essentials: (§1)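 Female Fischer 344 rats (fed ad libitum) under ether anaesthesia received the ¹²⁵I fatty acid in a lateral tail vein. Dose was ~3.8–4.8 μCi per rat (sp act ~125–240 mCi/mmol), given in 0.5 mL 6% bovine albumin (final ethanol 10%) after filtration. Four rats per time point were used. Tissue radioactivity is % injected dose/g, mean with range, calculated against standards of the injected solution.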

In test [2] the test system is Rattus norvegicus. As to the kind of experiment: Blood uptake after 3 day was determined in female Fischer rats after [125I]-labeled compound complexed with bovine serum albumin was injected intravenously. The essentials: as §1
For test [3], the system named is Rattus norvegicus. Put plainly: Thyroid uptake after 3 days was determined in female Fischer rats after [125I]-labeled compound complexed with bovine serum albumin was injected intravenously. In outline:
(§2)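 Female Fischer 344 rats with free access to food and water. The 125I-labelled fatty acid (~3.8–4.8 μCi; sp act. ~125–240 mCi/mmol) was complexed with 6% bovine serum albumin (10% final ethanol), filtered, and 0.5 mL was injected via a lateral tail vein under ether anaesthesia. Four rats per time point. Values are mean % injected dose/g, calculated against injectate standards. Thyroid weight was taken as 7.5 mg/100 g body weight.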

For test [4], the system named is Rattus norvegicus. Put plainly: Kidney uptake after 5 min was determined in female Fischer rats after [125I]-labeled compound complexed with bovine serum albumin was injected intravenously. In outline: as §1
The subject of test [5] is Rattus norvegicus. Put plainly: Lungs uptake after 1 day was determined in female Fischer rats after [125I]-labeled compound complexed with bovine serum albumin was injected intravenously. In outline:
as §1

Test [6] relates to Rattus norvegicus. Put plainly: Kidney uptake after 30 min was determined in female Fischer rats after [125I]-labeled compound complexed with bovine serum albumin was injected intravenously. In outline:
as §1

The test system of test [7] is Rattus norvegicus. Put plainly: Kidney uptake after 2 hr was determined in female Fischer rats after [125I]-labeled compound complexed with bovine serum albumin was injected intravenously. The essentials:
as §1

Test [8] concerns Rattus norvegicus. As to the kind of experiment: Heart uptake after 4 hr was determined in female Fischer rats after [125I]-labeled compound complexed with bovine serum albumin was injected intravenously. The essentials: as §1
Test [9] deals with Rattus norvegicus. As to the kind of experiment: Thyroid uptake after 1 day was determined in female Fischer rats after [125I]-labeled compound complexed with bovine serum albumin was injected intravenously. The essentials:
as §2

Test [10] in a line: Ratio of heart to blood uptake after 60 min was determined in female Fischer rats after [125I]-labeled compound complexed with bovine serum albumin was injected intravenously. In outline: (§3)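 Female Fischer 344 rats (food and water ad libitum) given the 125I-labelled fatty acid in 6% bovine albumin with 10% final ethanol, filtered, 0.5 mL into a lateral tail vein under ether anaesthesia. Four rats per time point. Tissue activity expressed as % injected dose/g against assayed injectate standards. Mean heart/tissue ratios were calculated from mean %ID/g values.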

For test [11], the system named is Rattus norvegicus. Put plainly: Heart uptake after 3 day was determined in female Fischer rats after [125I]-labeled compound complexed with bovine serum albumin was injected intravenously. The essentials:
as §1

Test [12] can be described thus: Ratio of heart to lungs uptake after 5 min was determined in female Fischer rats after [125I]-labeled compound complexed with bovine serum albumin was injected intravenously. The essentials:
as §3

For test [13], the system named is Rattus norvegicus. Put plainly: Kidney uptake after 60 min was determined in female Fischer rats after [125I]-labeled compound complexed with bovine serum albumin was injected intravenously. The essentials: as §1
Test [14] can be described thus: Ratio of heart to liver uptake after 5 min was determined in female Fischer rats after [125I]-labeled compound complexed with bovine serum albumin was injected intravenously. In outline: as §3
Test [15] concerns Rattus norvegicus. Put plainly: Kidney uptake after 1 day was determined in female Fischer rats after [125I]-labeled compound complexed with bovine serum albumin was injected intravenously. The essentials: as §1
Test [16] in a line: Ratio of heart to blood uptake after 5 min was determined in female Fischer rats after [125I]-labeled compound complexed with bovine serum albumin was injected intravenously. In outline: as §3
Test [17] relates to Rattus norvegicus. Put plainly: Thyroid uptake after 2 hr was determined in female Fischer rats after [125I]-labeled compound complexed with bovine serum albumin was injected intravenously. The essentials:
as §2

Test [18] in a line: Ratio of heart to blood uptake after 30 min was determined in female Fischer rats after [125I]-labeled compound complexed with bovine serum albumin was injected intravenously. In outline: as §3
The subject of test [19] is Rattus norvegicus. Put plainly: Kidney uptake after 3 days was determined in female Fischer rats after [125I]-labeled compound complexed with bovine serum albumin was injected intravenously. In outline: as §1
The subject of test [20] is Rattus norvegicus. Put plainly: Kidney uptake after 4 hr was determined in female Fischer rats after [125I]-labeled compound complexed with bovine serum albumin was injected intravenously. In outline:
as §1

For test [21], the system named is Rattus norvegicus. As to the kind of experiment: Liver uptake after 3 day was determined in female Fischer rats after [125I]-labeled compound complexed with bovine serum albumin was injected intravenously. The essentials:
as §1

The subject of test [22] is Rattus norvegicus. Put plainly: Kidneys uptake after 4 hr was determined in female Fischer rats after [125I]-labeled compound complexed with bovine serum albumin was injected intravenously. In outline: as §1
Test [23] deals with Rattus norvegicus. As to the kind of experiment: Kidneys uptake after 60 min was determined in female Fischer rats after [125I]-labeled compound complexed with bovine serum albumin was injected intravenously. In outline: as §1
Test [24] relates to Rattus norvegicus. Put plainly: Kidneys uptake after 5 min was determined in female Fischer rats after [125I]-labeled compound complexed with bovine serum albumin was injected intravenously. In outline:
as §1

For test [25], the system named is Rattus norvegicus. As to the kind of experiment: Kidneys uptake after 3 days was determined in female Fischer rats after [125I]-labeled compound complexed with bovine serum albumin was injected intravenously. The essentials: as §1
In test [26] the test system is Rattus norvegicus. Put plainly: Blood uptake after 3 days was determined in female Fischer rats after [125I]-labeled compound complexed with bovine serum albumin was injected intravenously. In outline:
as §1

In test [27] the test system is Rattus norvegicus. Put plainly: Heart uptake after 3 days was determined in female Fischer rats after [125I]-labeled compound complexed with bovine serum albumin was injected intravenously. In outline:
as §1

Test [28] has as its system Rattus norvegicus. As to the kind of experiment: Kidneys uptake after 30 min was determined in female Fischer rats after [125I]-labeled compound complexed with bovine serum albumin was injected intravenously. In outline: as §1
Test [29] concerns Rattus norvegicus. Put plainly: Kidneys uptake after 1 day was determined in female Fischer rats after [125I]-labeled compound complexed with bovine serum albumin was injected intravenously. In outline: as §1
Test [30] has as its system Rattus norvegicus. As to the kind of experiment: Kidneys uptake after 2 hr was determined in female Fischer rats after [125I]-labeled compound complexed with bovine serum albumin was injected intravenously. The essentials:
as §1

The test system of test [31] is Rattus norvegicus. As to the kind of experiment: Liver uptake after 3 days was determined in female Fischer rats after [125I]-labeled compound complexed with bovine serum albumin was injected intravenously. The essentials:
as §1

For `O=C(O)CCCCCCC[Te]CCCCCCC/C=C/I`, the Injected dose/g worked out at 3.76% in the test on Rattus norvegicus [1]; 0.21% in the test on Rattus norvegicus [2]; 267% with Rattus norvegicus [3]; 1.58% in the test on Rattus norvegicus [4]; 0.55% in the test on Rattus norvegicus [5]; 1.38% in the test on Rattus norvegicus [6]. Further, the Injected dose/g is 1.27% in the test on Rattus norvegicus [7]; 3.51% in the test with Rattus norvegicus [8]; 294% in the test on Rattus norvegicus [9]; 0.28% with Rattus norvegicus [11]; 1.52% in the test with Rattus norvegicus [13]; 0.59% in the test on Rattus norvegicus [15]. Besides, the Injected dose/g with Rattus norvegicus [17] is 38.5%; in the test with Rattus norvegicus [19], 0.22%; in the test with Rattus norvegicus [20], 1.19%; in the test with Rattus norvegicus [21], 0.64%. The Ratio is recorded as 14 in [10]; 2.9 in test [12]; 0.75 in test [14]; 21 in [16]; 8 in [18].

Consider `O=C(O)CCCCCCCCC[Te]CCCCC/C=C/I`, for which the Injected dose/g in the test with Rattus norvegicus [1] is reported as 3.05%; with Rattus norvegicus [3], 227%; in the test on Rattus norvegicus [22], 1.42%; with Rattus norvegicus [23], 1.92%; in the test on Rattus norvegicus [5], 0.76%; in the test with Rattus norvegicus [24], 2.22%. The Injected dose/g in the test on Rattus norvegicus [8] came to 2.44%; in the test on Rattus norvegicus [9], 221%; with Rattus norvegicus [25], 0.21%; in the test on Rattus norvegicus [26], 0.34%; in the test on Rattus norvegicus [27], 0.34%; with Rattus norvegicus [17] it was 45%. For the same compound, the Injected dose/g with Rattus norvegicus [28] was 1.85%; with Rattus norvegicus [29] it was 0.62%; with Rattus norvegicus [30], 1.51%; with Rattus norvegicus [31] it was 0.19%. For the same compound, the Ratio came to 5 in [10]; 1.2 in [12]; 0.37 in test [14]; 7 in test [16]; 5 in [18].
